Tests used:
[1] = test system: adjuvant-induced arthritis (AIA) rat model; assay: In vivo therapeutic efficacy in adjuvant-induced arthritis; design: species or system SD rats; settings: AIA rats, i.v. 0.75 mg/kg peptide every day for one week, n = 7, vs PBS
Procedure, shortened: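 Adjuvant arthritis was induced in male SD rats by s.c. CFA into the paws on Day 1 and was largely established by Day 10. Groups of n = 7, plus healthy controls, received daily i.v. PBS, free peptide or nanoparticles (0.75 mg/kg peptide) for one week. Body weight, paw thickness and joint score were recorded daily. Each paw was graded 0–4 for erythema/swelling, giving a maximum of 16 per rat. Values are mean ± SD; groups were compared by Student's t-test.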

ankle joints of AIA rats = assay: Joint histology; type: in vivo, SD rats; settings: i.v. 0.75 mg/kg peptide every day for one week
Procedure, shortened: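 CFA-induced arthritic SD rats received daily i.v. PBS, free peptide or nanoparticles (0.75 mg/kg peptide) for one week; healthy rats served as controls. Rats were sacrificed after 14 d. Ankle joints were fixed in 4% paraformaldehyde for 3 d, decalcified in 15% EDTA-2Na and sectioned. Sections were stained with HE, or immunostained with IL-17A and MPO antibodies plus secondary antibodies. n = 7.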

[2] = test system: TNF-α, IL-1β, IL-6, IL-17A in joint homogenates; assay: Inflammatory cytokines in joint homogenates of AIA rats; type: in vivo, SD rats; settings: ELISA, i.v. 0.75 mg/kg peptide every day for one week, n = 7
Procedure, shortened: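 SD rats made arthritic on Day 1 by 50 µl CFA (10 mg/ml M. tuberculosis) injected s.c. into paws. Arthritic rats (n = 7/group) then dosed i.v. daily for one week with PBS, free peptide or nanoparticle formulation at 0.75 mg/kg peptide; untreated healthy rats as reference. After 14 d, joint tissues cut up and homogenised; TNF-α, IL-1β, IL-6, IL-17A quantified by ELISA; mean ± SD.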

[3] = test system: Th17 (CD4+IL-17+) and Treg (CD4+Foxp3+) cells; assay: Flow cytometry of Th17 and Treg cells in draining lymph nodes of AIA rats; type: in vivo, SD rats; settings: Day 24, n = 7
Procedure, shortened: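 Arthritis induced in SD rats on Day 1 by subcutaneous paw injection of 50 µl CFA (10 mg/ml Mycobacterium tuberculosis). Groups (n = 7) given i.v. PBS, free peptide or peptide-loaded nanoparticles (0.75 mg/kg peptide) daily for one week; healthy rats as normal control. On Day 24, popliteal draining lymph nodes sieved (300-mesh) to single cells; CD4+IL-17+ and CD4+Foxp3+ subsets by flow cytometry; mean ± SD.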

[4] = Biocompatibility in AIA rats: blood cell counts and body weight; type: in vivo, SD rats; settings: compared to the normal group, n = 7

AMVSEFLKQAWFIENEEQEYVQTVK [Ac2–26]
paw thickness [1]: limited reduction of the paw thickness | expression of IL-17A in joint tissues (immunohistochemistry) (ankle joints of AIA rats): clearly visible | expression of MPO in joint tissues (immunohistochemistry) (ankle joints of AIA rats): slightly attenuate the expression of MPO | pathological condition of ankle joints (HE staining) (ankle joints of AIA rats; n = 7): extensive inflammation infiltration, tissue damage and cartilage destruction | expression of IL-1β in joint homogenates [2]: unable to effectively decrease the inflammatory level | expression of IL-6 in joint homogenates [2]: unable to effectively decrease the inflammatory level | expression of IL-17A in joint homogenates [2]: unable to effectively decrease the inflammatory level | expression of TNF-α in joint homogenates [2]: unable to effectively decrease the inflammatory level | proportion of Treg cells in draining lymph nodes [3]: unable to increase the proportion of Treg | count of platelets (PLT) [4]: no significant difference | count of white blood cells (WBC) [4]: no significant difference
